Test results as given in ChEMBL document CHEMBL3865807, “Syntheses and photodynamic activity of some glucose-conjugated BODIPY dyes” (Eur J Med Chem, 2016).
Active and inactive are the calls of the source. The calls are words filed in the database; no cut-off is given here.

Assays:
[1] = Photocytotoxicity against human A549 cells assessed as decrease in cell viability preincubated for 1 hr followed by 0.77 mW/cm2 white light irradiation for 80 mins measured after 24 hrs by MTT assay; format: functional, cell-based; conditions: A549, light or radiation study
In short: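 IC50 from MTT: A549 cells (1×10^4/well) given graded compound concentrations 1 h in serum-free DMEM (vehicle ≤0.1% DMSO), washed, photo-exposed 80 min at 0.77 mW/cm², regular medium 24 h; MTT 0.5 mg/mL 6 h, A550; viability relative to vehicle control; four replicates, three experiments, mean ± SEM.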

[2] = Cytotoxicity against human A549 cells assessed as decrease in cell viability up to 200 uM after 48 hrs under dark condition by MTT assay; format: toxicity, cell-based; conditions: a549, 48 h
In short: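 Dark toxicity: A549 cells treated as in the MTT protocol (1 h compound exposure, serum-free medium, washed) with no light, then assessed at 48 h by MTT (0.5 mg/mL, 6 h, formazan in HCl/SDS, A550).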

[3] = Drug uptake in cytoplasm of human A549 cells at 1 uM after 0.25 to 3 hrs by Hoechst 33342 staining based fluorescence microscopy; format: ADME, cell-based; conditions: a549, 1 µM
In short: (§1)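 A549 cells on coverslips loaded with dyes (1 µM) for 0.25, 0.5, 1, 2 or 3 h at 37 °C, washed, counterstained with Hoechst 33342 (10 µM), mounted in 70% glycerol; red dye and blue nuclear fluorescence imaged by fluorescence microscopy (40×) and overlaid.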

A549 [4] = experiment: Photocytotoxicity against human A549 cells assessed as decrease in cell viability at 500 to 5000 nM preincubated for 1 hr followed by 0.77 mW/cm2 white light irradiation measured after 24 hrs by MTT assay; format: functional, cell-based; conditions: TDE = time-dependent effect
In short: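 A549 cells (1×10^4/well), plated overnight, given compound for 1 h in serum-free medium, washed twice with PBS, irradiated 0.5, 1, 2 or 4 h at 0.77 mW/cm² (37 °C, 5% CO₂), then 24 h in regular medium; MTT 0.5 mg/mL for 6 h, formazan dissolved in 0.01 N HCl/10% SDS, A550.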

A549 [5] = experiment: Photocytotoxicity against human A549 cells assessed as necrosis at 2.5 uM preincubated for 1 hr followed by 0.77 mW/cm2 white light irradiation for 80 mins measured after 2 hrs by trypan blue staining based phase contrast microscopy; format: functional, cell-based
In short: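 Cells (1×10^5/well) on coverslips treated 1 h with dye (2.5 µM) or 0.1% DMSO, irradiated 80 min, serum added, 2 h later washed, stained with 0.1% trypan blue in PBS for 5 min, then viewed by phase-contrast microscopy at 40×.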

[6] = Drug uptake in human A549 cells at 1 uM after 0.25 to 3 hrs by Hoechst 33342 staining based fluorescence microscopy; format: ADME, cell-based; conditions: a549, 1 µM; in short: as §1
Bos taurus [7] = organism: Bos taurus; experiment: Binding affinity to calf thymus duplex DNA assessed as decrease in intensities of maximum absorption at 20 uM by spectrophotometric titration analysis
Bos taurus [8] = organism: Bos taurus; experiment: Binding affinity to calf thymus duplex DNA assessed as decrease in intensities of maximum absorption at 20 uM by spectrophotometric titration analysis
Bos taurus [9] = organism: Bos taurus; experiment: Binding affinity to calf thymus duplex DNA by UV-visible spectra analysis
[10] = Drug uptake in human A549 cells assessed as mean fluorescence intensity at 2.5 uM after 2 hrs by flow cytometry (reference value: 2.4 +/- 1.1); format: ADME, cell-based; conditions: a549, 2 h
[11] = Drug uptake in human A549 cells assessed as mean fluorescence intensity at 2.5 uM after 24 hrs by flow cytometry (reference value: 2.4 +/- 1.1); format: ADME, cell-based; conditions: a549, 24 h
[12] = Drug uptake in human A549 cells assessed as mean fluorescence intensity at 2.5 uM after 8 hrs by flow cytometry (reference value: 2.4 +/- 1.1); format: ADME, cell-based; conditions: a549, 8 h
[13] = Drug uptake in human A549 cells assessed as mean fluorescence intensity at 2.5 uM after 16 hrs by flow cytometry (reference value: 2.4 +/- 1.1); format: ADME, cell-based; conditions: a549, 16 h
[14] = Drug uptake in human A549 cells assessed as mean fluorescence intensity at 2.5 uM after 4 hrs by flow cytometry (reference value: 2.4 +/- 1.1); format: ADME, cell-based; conditions: a549, 4 h

Row | SMILES | IC50 [1] [µM] | Activity [2] | Drug uptake [3] | Activity (A549 [4]) | Activity (A549 [5]) | Drug uptake [6] | Activity (Bos taurus [7]) | Activity (Bos taurus [8]) | Kb (Bos taurus [9]) [×10⁴ /M] | Flu intensity [10] | Flu intensity [11] | Flu intensity [12] | Flu intensity [13] | Flu intensity [14]
1 | CCC1=C(C)C2=C(c3ccccc3)c3c(C)c(CC)c(C)n3[B-](F)(F)[N+]2=C1/C=C/c1ccc(O[C@H]2O[C@H](CO)[C@@H](O)[C@H](O)[C@H]2O)cc1 | 2.5 | Non-Toxic | Active | Tde | – | – | – | – | – | – | – | – | – | –
2 | CCC1=C(C)C2=C(c3ccc(O)cc3)c3c(C)c(CC)c(C)n3[B-](F)(F)[N+]2=C1C | 2.1 | Non-Toxic | Active | Tde | Active | – | – | – | – | – | – | – | – | –
3 | CCC1=C(C)C2=C(C)c3c(C)c(CC)c(C)n3[B-](F)(F)[N+]2=C1C | 6.8 | – | – | – | – | Active | – | – | – | – | – | – | – | –
4 | CCC1=C(C)C2=C(c3ccc(O[C@H]4O[C@H](CO)[C@@H](O)[C@H](O)[C@H]4O)cc3)c3c(C)c(CC)c(C)n3[B-](F)(F)[N+]2=C1C | > 10 | Non-Toxic | Active | Tde | – | – | Active | Active | 3.4 | – | – | – | – | –
5 | CCC1=C(C)C2=C(c3ccccc3)c3c(C)c(CC)c(C)n3[B-](F)(F)[N+]2=C1/C=C/c1ccc(O)cc1 | 6.4 | Non-Toxic | Active | Tde | – | – | – | – | – | – | – | – | – | –
6 | CCC1=C(C)C2=C(C)c3c(C)c(CC)c(C)n3[B-](F)(F)[N+]2=C1/C=C/c1ccc(O)cc1 | 6.5 | Non-Toxic | Active | Tde | – | – | – | – | – | 88 | 38.4 | 43.9 | 40.9 | 53.7
